Screens as filed in PubChem BioAssay.
A selection: hits, their analogues and other compounds. The true share with any hit is near 2%.
TRPN1 ag = zebrafish TRPN1 channel agonists, primary screen, cell-based, HEK293, calcium fluorescence | HEK293 zebrafish TRPN1-YFP, Fluo-8 calcium fluorescence; 100% = response to 87 µM carbachol | activation, % at 3 µM | transient receptor potential cation channel N1 (TRPN1/NompC), Danio rerio | actives 0.18% (n = 220,000);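 active means activation above its plate's cutoff, the mean activation of test wells on that plate plus 3 SD, cut at about 19% in these data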;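 further: 0% = DMSO alone and 100% = 87 µM carbachol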
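Material: zebrafish TRPN1-YFP in HEK293 cells. Doses: one dose of 3 µM, 0.3% DMSO. Incubation: dye 1 h 37 °C plus 30 min RT. Measured by: intracellular calcium fluorescence with Fluo-8.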
CRFR2-BP antag = antagonists of CRF-BP/CRF-R2 complex, primary screen, cell-based, HEK293, calcium dye fluorescence, uHTS | CRF-induced calcium fluorescence | inhibition, % at 11.8 µM | actives 0.59% (n = 350,000);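 active means inhibition of the ligand-induced calcium signal above about 50% at the single tested concentration, limit read from the data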
CRFBP-R2 agonist = agonists of CRF-BP/CRF-R2 complex, primary screen, cell-based, HEK293, calcium dye fluorescence, uHTS | CRF-binding protein / CRF receptor 2 complex (human) | calcium dye fluorescence (FLIPR); percent of saturating CRF peptide response | activation, % at 13.2 µM | actives 0.46% (n = 350,000) | AID 588473, 2011;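 active means activation of at least 50%, plus an integration ratio under a set limit after plate pattern correction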;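 further: plate controls were neutral control wells without compound for no effect and CRF at EC100 for full effect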
TRPML3 agonist = human TRPML3 channel agonists, primary screen, cell-based, HEK293 TRPML3-YFP, Fluo-8 calcium fluorescence, 3 µM; AID 1448, 2008; Mucolipin-3 (Homo sapiens), Q8TDD5; activation, % at 3 µM; actives 0.29% (n = 220,000); 100% = the carbachol control signal;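 active means activation above its plate's cutoff, the mean activation of the plate's test wells plus 3 SD, cut at about 12% in these data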;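 further: 0% = DMSO only wells and 100% = carbachol wells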
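Test system: HEK293 cells stably carrying human TRPML3-YFP; Doses: single dose, 3 µM final nominal compound, 0.3% DMSO final; Schedule: dye loading 1 h 37 °C then 30 min ambient, 125 s read; Technique: Fluo-8 calcium fluorescence; Benchmarks: high control carbachol 87 µM, low control DMSO.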
GPR7 antag = GPR7 receptor antagonists, primary screen, cell-based, fluorescence, single concentration; Neuropeptides B/W receptor type 1 (Homo sapiens), P48145; inhibition, % at 4.4 µM; GPR7-expressing cells, fluorescence antagonist assay; actives 1.1% (n = 290,000); in the data active means inhibition above about 16%, passing the limit was not always enough;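 further: cells stimulated with the agonist NPW; 0% = agonist with vehicle and 100% = vehicle without agonist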
Target sequence (P48145 whole entry, looked up): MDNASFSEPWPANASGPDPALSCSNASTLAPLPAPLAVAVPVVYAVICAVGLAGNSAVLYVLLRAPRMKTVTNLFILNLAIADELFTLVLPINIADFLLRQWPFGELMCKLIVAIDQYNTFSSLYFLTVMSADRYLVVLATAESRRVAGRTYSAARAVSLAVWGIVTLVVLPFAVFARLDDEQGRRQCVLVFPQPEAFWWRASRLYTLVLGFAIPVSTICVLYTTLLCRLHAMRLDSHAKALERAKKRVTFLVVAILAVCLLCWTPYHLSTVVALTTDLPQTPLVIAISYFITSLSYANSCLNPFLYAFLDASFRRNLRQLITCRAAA
* hit, by the source's call; . = no result given.

SMILES | TRPN1 ag | CRFR2-BP antag | CRFBP-R2 agonist | TRPML3 agonist | GPR7 antag
Cc1cccc(S(=O)(=O)C(C#N)c2nc3ccccc3nc2N2CCCC2)c1 (configuration not stated) | 1 | -17 | 64* | 2 | -5
O=C(Nc1ccc(Br)cc1)c1ccc(N2C(=O)C3CC=CCC3C2=O)cc1 (configuration not stated) | 10 | -3 | 2 | 4 | -6
N=C1/C(=C/c2cccs2)C(=O)N=C2SN=C(SCc3ccccc3)N12 | 0 | 102* | 15 | 1 | -10
O=C(NC1CCCCCC1)c1ccc([N+](=O)[O-])s1 | . | 13 | -4 | . | .
O=C(Oc1c(Br)cc([N+](=O)[O-])cc1Br)c1cccnc1 | 1 | 68* | 21 | 1 | -6
COc1ccc2c(c1)c(CC(=O)Nc1cc(C)ccc1C)c(C)n2C(=O)c1ccc(Cl)cc1 | 3 | -97 | 89* | 1 | -9
CC(C)c1ccccc1OCC(=O)Nc1nnc(C2CC2)s1 | . | 1 | 0 | . | .
COc1ccc(CC(=O)N2CCN(S(=O)(=O)c3cc(Cl)ccc3Cl)CC2)cc1 | . | 4 | 0 | . | .
O=C(c1ccc2snnc2c1)N1CCN(c2ccccn2)CC1 | 0 | 79* | 0 | 0 | 9
Cc1nc2nc(SCC(=O)c3cccc([N+](=O)[O-])c3)[nH]c2cc1Br | 1 | 67* | -1 | 0 | 5
O=C(NCc1cccnc1)/C(=C\c1ccc(-c2cccc(Cl)c2)o1)S(=O)(=O)c1ccccc1 | 1 | -14 | 0 | 0 | 20*
Cc1ccc(C)c(NC(=O)c2ccc(N(C)S(C)(=O)=O)cc2)c1 | 0 | 11 | -3 | 0 | 19
CC1CCCN(CCCOc2ccc(Br)cc2Cl)C1 (configuration not stated) | -1 | -24 | -1 | 3 | 2
CCN(CC)c1ccc(C=C2SC(=S)NC2=O)cc1 | . | -164 | 168* | . | .
CSc1nc2ccc(NC(=O)NC(=O)c3c(F)cccc3F)cc2s1 | 0 | -15 | 1 | 0 | 19*
CCCCCn1c2c(c(=N)c3ccccc31)CCC2 | 0 | 0 | 0 | 1 | -1
COC(=O)C1=NN(C(=O)c2ccccc2)C(C)(O)C1 (configuration not stated) | 0 | 19 | -1 | 1 | -6
C=C(C)CSc1nc2sc3c(c2c(=O)n1-c1ccc(OC)cc1)CCN(C)C3 | . | 7 | 1 | . | -12
O=c1[nH]c(Nc2ccccc2)cc2cc(Br)ccc12 | . | -1 | 2 | . | .
N#Cc1nc(Nc2cccc(Cl)c2)c2ncn(C3CCCC3)c2n1 | . | 97* | 3 | . | .
CC(Oc1ccc(Cl)cc1)C(=O)Nc1ccccc1N1CCOCC1 (configuration not stated) | . | -48 | 53* | . | .
CCOC(=O)C1CN(S(=O)(=O)c2ccccc2)C1 | 0 | 18 | -3 | 1 | -8
CCc1nnc(NC(=O)CSc2nnc(C(C)NC(=O)c3ccccc3)n2C)s1 (configuration not stated) | . | -1 | 1 | . | 0
CCCCc1ccc(NC=C2C(=O)OC3(CCCCC3)OC2=O)cc1 | 1 | -204 | 145* | 5 | -5
CCN(C(=O)CSc1nnc(C2CC2)n1-c1ccccc1)C1CCS(=O)(=O)C1 (configuration not stated) | . | 1 | -1 | . | .
SMILES | TRPN1 ag | CRFR2-BP antag | CRFBP-R2 agonist | TRPML3 agonist | GPR7 antag
O=C(OCC(=O)c1c[nH]c2ccccc12)c1cccc([N+](=O)[O-])c1 | . | 8 | -1 | . | .
Cc1ccc(-n2nnnc2SCc2nnc(-c3ccccc3Br)o2)cc1 | 0 | 136* | 1 | 0 | -5
Cc1ccc(N2C(=O)C3C4C=CC(CC4)C3C2=O)cc1[N+](=O)[O-] (configuration not stated) | . | 73* | 2 | . | -6
C=CCNc1nc2c(c(=O)[nH]c(=O)n2C)n1CC(O)COc1ccc2ccccc2c1 (configuration not stated) | . | -1 | -2 | . | -7
CCN(CC)C(=O)[C@H]1C[C@H](CC(=O)NC/C=C(\C)CCC=C(C)C)C(=O)N2CCc3c([nH]c4ccc(Cl)cc34)[C@]12C | . | 75* | 2 | . | .
CSCCC(NC(=O)c1ccccc1Cl)C(=O)N1CCCC(C)C1 (configuration not stated) | . | 4 | 0 | . | .
Cn1c(=O)cc(OCCCC(=O)NCCN2CCN(c3ccccc3F)CC2)c2ccccc21 | 0 | 82* | 0 | 0 | -6
O=C(COC(=O)CCC(=O)c1cccs1)Nc1ccc(S(=O)(=O)N2CCOCC2)cc1 | 3 | 7 | 0 | 1 | -2
Cc1ccccc1N=C/C=C1/C=C(c2ccccc2)OC(C)(C)O1 | -1 | -4 | -2 | 0 | -4
CCCOc1ccc(C(=O)NNC(=S)NC(C)=O)cc1 | -3 | -6 | -1 | -2 | -9
CN(c1ccc(C(=O)N2CCN(Cc3ccc4c(c3)OCO4)CC2)cc1)S(=O)(=O)c1ccccc1 | 8 | 68* | -3 | 4 | 14
CN(C)c1cccc(C(=O)OCC(=O)Nc2ccccc2Sc2ccccc2)c1 | 0 | 62* | 1 | -1 | 4
Cc1cc(C)c(S(=O)(=O)N2CCN(C(=O)CC(C)n3nc(C)nc3C)CC2)c(C)c1 (configuration not stated) | . | 15 | 1 | . | .
CN1CCC(Oc2ccc(Sc3ccccc3)cc2)CC1 | 5 | -38 | 0 | 3 | 17
O=[N+]([O-])c1ccc(-c2cn3nc(-c4ccccc4)c(-c4ccccc4)nc3n2)cc1 | 2 | -48 | 66* | 1 | -8
Cc1cc2oc(C(=O)Nc3ccc(S(=O)(=O)Nc4ncccn4)cc3)cc(=O)c2cc1Cl | . | 6 | 0 | . | -4
CSCSC1=C(C#N)C(c2ccccc2Cl)C(C(C)=O)=C(C)N1 (configuration not stated) | -1 | 55* | 2 | 0 | -2
CCOC(=O)CSc1nc(N2CCOCC2)c2c(c1C#N)CC(C)(C)N(C)C2 | 1 | -112 | 196* | 0 | -15
Cc1ccc(N2CC(C(=O)NC3CC3)CC2=O)cc1 (configuration not stated) | . | 0 | 0 | . | -9
COc1ccc(S(=O)(=O)N2CC3C4C=CC(C4)C3C2)cc1 (configuration not stated) | 1 | 16 | -1 | 56* | -3
Cc1ccnc(SCC(=O)N2CCN(c3ccccc3)CC2)n1 | 1 | -6 | 0 | 0 | -9
O=C(NCCc1ccccc1)c1c[nH]c2ccccc2c1=O | . | 17 | 73* | . | .
CCCCCCCCCn1c2c(c(=N)c3c1CCC3)CCCC2 | 0 | -102 | 14 | 1 | 68*
O=[N+]([O-])c1cccc(/C=N\N=C2c3ccccc3-c3ccccc32)c1O | 0 | 58* | -3 | 0 | 6
CCOC(=O)/C(=C\c1cccnc1)C(=O)c1cc(C(C)=O)c(Nc2ccccc2)s1 | 0 | 25 | 1 | 1 | 30*
CN(C)C(=O)C1CC(=O)OC12CCCCC2 (configuration not stated) | 2 | 114* | -1 | 0 | -13
Cn1ccnc1SCc1cn2ccccc2n1 | 1 | 72* | 7 | 1 | 8
